# AF4-AF9 inh: inhibitors of AF4 peptide binding to AF9, primary screen, biochemical, AlphaScreen, biotin-AF4 peptide, FLAG-AF9, single point | AID 651704, 2012 | inhibition, % at 10 µM | 0.47% of 350,000 active;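 active = every replicate reaching a set inhibition limit, whatever the replicate mean, cut at about 25% in these data; inconclusive = mean inhibition reaches that limit but some replicates miss it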;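 also: 0% = plate neutral control median and 100% = total signal loss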
# S100A4 inh HTS: inhibitors of S100A4-myosin IIA peptide binding, primary screen, biochemical, fluorescence polarization, TAMRA-MyoIIA peptide; inhibition, % at 10.7 µM; AID 652163, 2013; Protein S100-A4 (Homo sapiens), P26447; 0.14% of 360,000 active;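 active = mean inhibition of at least 70% across replicates, with every replicate also reaching that level; inconclusive = mean inhibition reaches 70% but some replicates fall short; inactive = mean inhibition below 70%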
#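 Assay system: human S100A4 monomer with TAMRA-labelled myosin IIA peptide / Buffer or medium: Calcium-containing HEPES buffer, pH 7.2 / Reagent: TAMRA-labelled myosin IIA heavy-chain peptide probe, 5 nM / Compound: one dose per compound / Timing: polarization read 5 min after assay mix addition, stable 5–60 min / Benchmarks: neutral control DMSO, positive control TFP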
# ERAP1 inh: human ERAP1 aminopeptidase inhibitors, primary screen, biochemical, single point, plate reader; Endoplasmic reticulum aminopeptidase 1 (Homo sapiens), Q9NZ08; recombinant ERAP1, Leu-AMC fluorescence, 60 min; inhibition, % at 10.7 µM; 0.15% of 340,000 active; AID 652197, 2013;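 active = mean replicate inhibition of at least 30%, or all replicates individually reaching that 30% level; inactive = mean below 30% and not every replicate reaching it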;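 also: 0% = neutral control wells and 100% = L-leucinethiol positive control wells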
# GSIS activator: GLuc luminescence reporter in INS-1E cells, primary screen for activators of glucose-dependent secretion of insulin. INS-1E GLuc reporter insulin secretion, 2-3 h. activation, % at 16.6 µM. 0.61% of 370,000 active;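 active = lowest replicate activation of at least 40%, so every replicate reaches that level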;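 also: 0% = median of neutral control wells and 100% = median of IBMX positive control wells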
# RAD52 anneal inh: RAD52 DNA annealing inhibitors, primary screen, biochemical, FRET, single point, set 2 | DNA repair protein RAD52 homolog (Homo sapiens), P43351 | recombinant RAD52 DNA annealing, FRET fluorescence | inhibition, % at 18.7 µM | 0.46% of 360,000 active | AID 651710, 2012;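 active = every replicate showing at least 50% inhibition; inconclusive = mean inhibition at least 50% but not in every replicate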
# RAD52 DNA ctr: DNA-binding compounds via dye displacement, dose response, artefact control for RAD52 inhibitor project, biochemical, fluorescence polarization, cherry-pick. shares compounds with RAD52 anneal inh. Salmon sperm DNA/acridine orange FP displacement. AC50, µM. 8% of 1,000 active;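 active = fitted half-maximal concentration for signal loss at or below twice the highest dose tested, in every separate run, actives reach about 64 µM in these data; inconclusive = runs disagree, or flat partial signal loss, or poor fit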
# * = called active by the depositor; i = inactive; ? = inconclusive; nt = no result given; ! = a repeat was not active. Hits are enriched below; roughly 1.5% of the tested compounds scored in any of these assays.
SMILES,AF4-AF9 inh,S100A4 inh HTS,ERAP1 inh,GSIS activator,RAD52 anneal inh,RAD52 DNA ctr
Cc1ccccc1-c1ccc([C@@H]2[C@H](CO)N3CCCCN(C(=O)Cc4ccccn4)C[C@@H]23)cc1,2,3,-3,-23,-18,nt
Oc1ccc(-[n+]2c(-c3ccccc3)cc(-c3ccccc3)cc2-c2ccccc2)cc1,?,2,-2,-59,60*,i
COc1cc2c(cc1OC)-c1c3c(cc4c1[C@@H](C2)N(C)CC4)OCO3,20,5,3,3,100*,i
CN1OC[C@@H]2CN[C@H](c3ccccc3Br)C[C@@H]21,-1,-16,3,-13,-30,nt
Clc1ccc2sc(C3CCNCC3)nc2c1,-17,-3,6,-10,56*,i
OC12ONC(c3ccccn3)C1N1CCC2CC1 (stereo not drawn),0,-16,-4,12,80*,i
CN1CC[C@@H]2CN[C@H](c3ccccc3Br)C[C@@H]21,nt,0,4,17,71*,i
COC(=O)C[C@@H]1CC[C@H]2NC[C@H](O)COC[C@@H]2O1,-3,-4,-3,1,-4,nt
O=C1CNC[C@@H]2[C@@H](c3ccc(Br)cc3)[C@H](CO)N12,-8,3,-6,12,16,nt
CC(N)Cc1ccc(O)cc1 (stereo not drawn),nt,2,-5,-3,-4,nt
CCC(=O)N1[C@@H]2c3ccc(-c4cccc(F)c4)c(=O)n3C[C@H]1[C@H](CO)[C@H]2C(=O)OC,0,2,-1,2,11,nt
Cc1[nH]c2ccccc2c1C1=CCNCC1,38*,-4,3,-10,65*,i
O=C(Cc1ccccn1)N1CCCCN2[C@H](CO)[C@@H](c3ccc(-c4ccccc4)cc3)[C@@H]2C1,-8,-1,-2,-3,-12,nt
CC(=NCCc1ccccc1)c1c(O)[nH]c(=O)[nH]c1=O,1,-5,-1,nt,4,nt
FC(F)(F)CN1C[C@@H]2C(c3ccccc3)[C@H](C1)N2CC1CC1 (stereo partly drawn),nt,nt,nt,6,nt,nt
c1ccc(C2(N3CCCCC3)CCCCC2)cc1,nt,-2,-1,39,-1,nt
O=C(NC[C@H]1CC[C@H]2[C@H](CN2Cc2cccnc2)O1)C1CC1,10,-20,-1,nt,-2,nt
CC12CNCC(C)(CNC1)C2O (stereo not drawn),10,1,5,1,57*,i
CCN1[C@@H]2Cn3c(ccc(-c4cccc(OC)c4)c3=O)[C@H]1[C@@H](C(=O)OC)[C@@H]2CO,-1,-9,1,7,0,nt
CCN1CCN(c2ccc(N)c(C)c2)CC1,37*,0,1,15,92*,i
NCCc1cc(O)c(O)cc1O,7,61,-2,nt,90*!,i
O=C([O-])c1ccc(-[n+]2c(-c3ccccc3)cc(-c3ccccc3)cc2-c2ccccc2)cc1,18,6,-3,-48,57*,i
COC(=O)[C@@H]1[C@@H](CO)[C@@H]2Cn3c(ccc(-c4ccccc4)c3=O)[C@H]1N2S(=O)(=O)c1ccccc1C,2,9,3,1,1,nt
COc1cc2c(cc1OC)-c1c(OC)c(OC)cc3c1C(C2)N(C)CC3 (stereo not drawn),14,7,5,-14,71*,i
CCN1[C@@H]2c3ccc(-c4cccc(OC)c4)c(=O)n3C[C@H]1[C@H](CO)[C@H]2C(=O)OC,-3,-3,0,24,-8,nt
Nc1ccc(CC2=NCCN2)cc1,7,-3,-1,0,84*,63µM*
CCOc1ccc(C(C)=O)cc1Cn1ccsc1=N,6,2,1,19,64*,i
CCCN1[C@@H]2c3ccc(-c4cccc(OC)c4)c(=O)n3C[C@H]1[C@H](CO)[C@H]2C(=O)OC,-1,6,-5,9,-10,nt
CC(C)N1CCN(c2ccc(O)cc2)CC1,-7,-2,-2,-2,83*,i
Cc1cc(N2CCNC[C@@H]2C)ccc1N1CC[C@@H](O)C1,nt,0,6,nt,96*,i
